Key:
Assay type in all cases: functional
RAW264.7 [1] = test: Antiinflammatory activity in mouse RAW264.7 cells assessed as inhibition of LPS-induced nitric oxide production at 50 uM after 20 hrs by Griess assay relative to control; details: RAW264.7, 20 h
Method in brief: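 Positive-control run in the same LPS (1 μg/mL, 20 h) RAW 264.7 system. Nitrite was quantified by Griess reaction at 540 nm against a sodium nitrite standard curve. Inhibition expressed relative to vehicle control.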

RAW264.7 [2] = test: Antiinflammatory activity in mouse RAW264.7 cells assessed as inhibition of LPS-induced PGE2 production at 20 uM administered 1 hr prior to LPS challenge measured after 20 hrs by EIA relative to control
Method in brief: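 RAW 264.7 cells plated at 3 × 10^5 cells/mL, pretreated with compound for 1 h, then stimulated with 1 μg/mL LPS for 20 h. PGE2 in the supernatant was measured by immunoassay kit. Mean ± SD of triplicates.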

Rattus norvegicus = test: Antiinflammatory activity in rat paw edema model assessed as inhibition of carrageenan-induced paw edema at 20 mg/kg, po administered 30 mins prior to carrageenan challenge measured after 4 hrs relative to vehicle-treated control
Method in brief: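 Male Sprague–Dawley rats (150–170 g, 5 weeks old); compound dissolved in 0.5% CMC-Na and given orally 30 min before subplantar injection of 0.1 mL 1% carrageenan suspension in saline into the right hind paw, with saline injected into the left. Paw volume read by plethysmometer at 0 h and up to 6 h; n = 6.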

Mus musculus = test: Antiinflammatory activity in ICR mouse ear edema model assessed as inhibition of TPA-induced ear edema at 20 mg/kg, po administered 30 mins prior to TPA challenge measured after 4 hrs relative to vehicle-treated control
Method in brief: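 ICR mice (male, 18−20 g, 5 weeks old) dosed orally 30 min before TPA (1.0 μg in 20 μL acetone) was applied to inner and outer surfaces of the right ear. Killed by cervical dislocation after 4 h. Edema taken as the weight of a 5 mm punch biopsy of the right ear over the left. Ear homogenates were Western blotted for iNOS, COX-2 and IL-1β.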

## CNC(=N)NCCC[C@H](N)C(=O)O [TILARGININE]
RAW264.7 [1]
  inhibition at 50 µM: 74%

## Cc1ccc(-c2cc(C(F)(F)F)nn2-c2ccc(S(N)(=O)=O)cc2)cc1 [CELECOXIB]
RAW264.7 [2]
  inhibition (INH): 81%

## COc1ccc2c(c1)c(CC(=O)O)c(C)n2C(=O)c1ccc(Cl)cc1 [INDOMETHACIN]
Rattus norvegicus
  inhibition in vivo at 20 mg/kg: 51%
Mus musculus
  inhibition in vivo at 20 mg/kg: 53%

— ChEMBL document CHEMBL3259611, “Suppression of inflammatory responses by handelin, a guaianolide dimer from Chrysanthemum boreale, via downregulation of NF-κB signaling and pro-inflammatory cytokine production” (J Nat Prod, 2014)
